Laboratory results published in ChEMBL document CHEMBL4364272, “Discovery of a Lead Triphenylethanamine Cholesterol Ester Transfer Protein (CETP) Inhibitor” (ACS Med Chem Lett, 2019).
The source made the active and inactive calls. The rule behind the calls is not given here.

What was measured:
Mus musculus [1] = assay: In vivo inhibition of CETP in hCETP/apoB-100 dual transgenic mouse assessed as reduction in [3H]-CE transfer at 10 mg/kg, po administered via gavage measured after 2 to 8 hrs by radioactivity based assay; assay type: functional, organism-based
[2] = molecular target: T1, Cholesteryl ester transfer protein (Homo sapiens, UniProt P11597); assay: Inhibition of CETP in human whole plasma assessed as reduction in [3H]-CE/HDL transfer incubated for 2.5 hrs by topcount scintillation counting assay; assay type: cell-free
T1 sequence (P11597 whole entry): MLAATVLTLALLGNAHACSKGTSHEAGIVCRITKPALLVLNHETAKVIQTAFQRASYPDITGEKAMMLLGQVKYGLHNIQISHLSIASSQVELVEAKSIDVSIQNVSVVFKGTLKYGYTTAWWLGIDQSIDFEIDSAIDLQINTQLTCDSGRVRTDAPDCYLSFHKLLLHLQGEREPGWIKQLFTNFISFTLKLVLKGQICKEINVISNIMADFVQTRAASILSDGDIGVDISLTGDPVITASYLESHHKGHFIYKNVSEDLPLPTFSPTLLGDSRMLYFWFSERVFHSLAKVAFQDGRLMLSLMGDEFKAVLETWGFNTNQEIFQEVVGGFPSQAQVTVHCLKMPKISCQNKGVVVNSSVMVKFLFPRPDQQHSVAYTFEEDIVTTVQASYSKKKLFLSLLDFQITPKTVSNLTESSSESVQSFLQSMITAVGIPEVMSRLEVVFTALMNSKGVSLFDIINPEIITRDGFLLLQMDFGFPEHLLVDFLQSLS
Method in brief: (§1)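 CETP activity was measured by scintillation proximity assay and by human whole plasma assay. Each was run in duplicate at six concentrations, and the mean values were used to calculate IC50.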

[3] = molecular target: Voltage-gated inwardly rectifying potassium channel KCNH2 (Homo sapiens, UniProt Q12809); assay: Inhibition of human ERG expressed in HEK293 cells by flux assay
Voltage-gated inwardly rectifying potassium channel KCNH2, sequence (Q12809 whole entry): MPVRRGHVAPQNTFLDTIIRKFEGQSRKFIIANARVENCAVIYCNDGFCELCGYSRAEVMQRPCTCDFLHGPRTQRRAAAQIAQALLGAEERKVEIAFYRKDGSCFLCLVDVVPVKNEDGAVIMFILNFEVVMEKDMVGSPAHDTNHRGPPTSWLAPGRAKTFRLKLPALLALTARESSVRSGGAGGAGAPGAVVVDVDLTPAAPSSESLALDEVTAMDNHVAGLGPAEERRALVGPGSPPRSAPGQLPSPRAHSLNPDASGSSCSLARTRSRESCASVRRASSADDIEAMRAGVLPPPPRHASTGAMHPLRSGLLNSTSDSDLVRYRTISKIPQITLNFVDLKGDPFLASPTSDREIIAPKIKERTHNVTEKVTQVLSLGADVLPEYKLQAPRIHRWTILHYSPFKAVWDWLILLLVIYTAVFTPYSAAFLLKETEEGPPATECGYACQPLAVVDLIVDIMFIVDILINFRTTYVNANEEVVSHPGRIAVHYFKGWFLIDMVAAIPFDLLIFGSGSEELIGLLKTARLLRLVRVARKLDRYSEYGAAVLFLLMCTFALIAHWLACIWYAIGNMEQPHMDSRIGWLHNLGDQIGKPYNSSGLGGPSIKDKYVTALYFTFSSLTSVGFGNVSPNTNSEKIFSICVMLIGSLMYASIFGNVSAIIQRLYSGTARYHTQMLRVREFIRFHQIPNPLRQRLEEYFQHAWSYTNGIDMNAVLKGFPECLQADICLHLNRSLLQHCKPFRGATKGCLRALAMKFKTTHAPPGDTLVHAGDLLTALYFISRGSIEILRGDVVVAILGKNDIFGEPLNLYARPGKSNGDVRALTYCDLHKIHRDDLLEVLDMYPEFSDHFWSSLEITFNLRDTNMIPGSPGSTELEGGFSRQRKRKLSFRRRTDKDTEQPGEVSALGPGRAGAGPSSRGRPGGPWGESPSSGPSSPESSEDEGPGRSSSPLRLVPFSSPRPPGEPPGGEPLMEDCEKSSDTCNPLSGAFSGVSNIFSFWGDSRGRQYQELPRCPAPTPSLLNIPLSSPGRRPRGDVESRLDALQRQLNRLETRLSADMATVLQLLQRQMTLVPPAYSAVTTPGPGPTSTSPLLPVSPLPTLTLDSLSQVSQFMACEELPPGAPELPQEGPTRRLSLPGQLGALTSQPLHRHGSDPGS

[4] = molecular target: T1, Cholesteryl ester transfer protein; assay: Inhibition of human recombinant CETP assessed as reduction in [3H]CE/HDL transfer incubated for 4 hrs by scintillation proximity assay; method in brief: as §1
[5] = Stability in human liver microsomes assessed as parent compound remaining at 50 uM preincubated for 5 to 7 mins followed by NADPH addition and measured 10 mins post-dose by LC-MS/MS; assay type: ADME, Microsome; settings: read-out: Stability
Mus musculus [6] = assay: In vivo inhibition of CETP in hCETP/apoB-100 dual transgenic mouse assessed as reduction in [3H]-CE transfer at 1 mg/kg, po administered via gavage measured after 2 to 8 hrs by radioactivity based assay; assay type: functional, organism-based
[7] = molecular target: T2, Cholesteryl ester transfer protein (Homo sapiens) (UniProt P11597); assay: Potency index, ratio of torcetrapib IC50 to test compound IC50 for inhibition of CETP in human whole plasma; assay type: cell-free
T2 sequence (whole entry): T1 sequence (P11597 whole entry)

[8] = Oral bioavailability in Sprague-Dawley rat at 10 mg/kg administered via gavage measured upto 24 hrs by LC-MS/MS; assay type: ADME, organism-based; settings: in vivo
Method in brief: (§2)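 Single IV and oral doses: rat 1 mg/kg IV and 10 mg/kg PO; mouse 5 mg/kg IV and 10 mg/kg PO; monkey 1 mg/kg IV and 5 mg/kg PO. IV vehicle was 10% Cremophor/10% EtOH/80% H2O for rodents and 70% PEG-400/10% EtOH/20% H2O for monkey. Oral vehicle was 15% Miglyol 812/30% Capmul MCM/15% Triacetin/40% Cremophor RH40, or the Cremophor vehicle for rat. Vss, Cl, t1/2 and %F were derived.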

[9] = Clearance in Sprague-Dawley rat at 1 mg/kg, iv or 10 mg/kg, po administered via gavage measured upto 24 hrs by LC-MS/MS; assay type: ADME, organism-based; settings: in vivo; method in brief: as §2
[10] = Stability in mouse liver microsomes assessed as parent compound remaining at 50 uM preincubated for 5 to 7 mins followed by NADPH addition and measured 10 mins post-dose by LC-MS/MS; assay type: ADME, Microsome; settings: read-out: Stability
[11] = Volume of distribution at steady state in Sprague-Dawley rat at 1 mg/kg, iv or 10 mg/kg, po administered via gavage measured upto 24 hrs by LC-MS/MS; assay type: ADME, organism-based; settings: in vivo, read-out: Vdss; method in brief: as §2
[12] = Half life in Sprague-Dawley rat at 1 mg/kg, iv or 10 mg/kg, po administered via gavage measured upto 24 hrs by LC-MS/MS; assay type: ADME, organism-based; settings: in vivo; method in brief: as §2
CYP11B2 = assay: Upregulation of CYP11B2 gene expression in human NCI-H295R cells at 0.1 uM measured after 24 hrs relative to control; assay type: ADME, cell-based; settings: read-out: FC
Method in brief: (§3)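 H295R cells were incubated for 24 h with test agent at 10 μM or angiotensin-II at 0.1 μM. CYP11B1 and CYP11B2 mRNA levels were measured and expressed as fold of control.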

CYP11B1 = assay: Upregulation of CYP11B1 gene expression in human NCI-H295R cells at 0.1 uM measured after 24 hrs relative to control; assay type: ADME, cell-based; settings: read-out: FC; method in brief: as §3

Row | Compound | IC50 [2] | IC50 [4] | remaining at 10 min, 50 µM [5] | remaining at 10 min, 50 µM [10] | IC50 [3] | other results
1 | CCOC(=O)N1c2ccc(C(F)(F)F)cc2[C@@H](N(Cc2cc(C(F)(F)F)cc(C(F)(F)F)c2)C(=O)OC)C[C@H]1CC |  |  |  |  |  | inhibition (Mus musculus [1]): Active
2 | NC(C(=O)N[C@@](Cc1ccccc1)(c1cc(F)cc(OC(F)(F)C(F)F)c1)c1ccc(Cl)cn1)C(O)(C(F)(F)F)C(F)(F)F (stereo in doubt; 9b) | 940 nM | 80 nM |  |  |  | IC50 ([3]; hek293): > 80 µM
3 | O=C(N[C@@](Cc1ccccc1)(c1cc(F)cc(C(F)(F)F)c1)c1ccc(Cl)cn1)C(O)C(O)(C(F)(F)F)C(F)(F)F (stereo partly specified) | 1400 nM | 35 nM |  |  |  | 
4 | O=C(CC(O)(C(F)(F)F)C(F)(F)F)N[C@@](Cc1ccccc1)(c1cc(F)cc(C(F)(F)F)c1)c1ccc(Cl)cn1 | 3800 nM | 120 nM | 92% | 91% | 22 µM | 
5 | NC(C(=O)N[C@@](Cc1ccccc1)(c1cc(F)cc(OC(F)(F)C(F)F)c1)c1ccc(Cl)cn1)C(O)(C(F)(F)F)C(F)(F)F (stereo in doubt; 9a) | 5900 nM | 53 nM | 100% | 100% | > 80 µM | 
6 | CC[C@H](C)[C@H](NC(=O)[C@H](Cc1ccc(O)cc1)NC(=O)[C@@H](NC(=O)[C@H](CCCNC(=N)N)NC(=O)[C@@H](N)CC(=O)O)C(C)C)C(=O)N[C@@H](Cc1cnc[nH]1)C(=O)N1CCC[C@H]1C(=O)N[C@@H](Cc1ccccc1)C(=O)O [ANGIOTENSIN II] |  |  |  |  |  | fold induction at 24 h, 0.1 µM (CYP11B2): 4; fold induction at 24 h, 0.1 µM (CYP11B1): 4
7 | CNC(C(=O)N[C@](Cc1ccccc1)(c1ccc(F)cc1)c1cc(F)cc(C(F)(F)F)c1)C(O)(C(F)(F)F)C(F)(F)F (stereo partly specified) | 6200 nM | 140 nM | 62% | 87% | 13 µM | 
8 | CC(C)NC(C(=O)N[C@](Cc1ccccc1)(c1ccc(F)cc1)c1cc(F)cc(C(F)(F)F)c1)C(O)(C(F)(F)F)C(F)(F)F (stereo partly specified) | 7100 nM | 230 nM | 71% | 54% | 63 µM | 
9 | CN(C)C(C(=O)N[C@](Cc1ccccc1)(c1ccc(F)cc1)c1cc(F)cc(C(F)(F)F)c1)C(O)(C(F)(F)F)C(F)(F)F (stereo partly specified) | 30000 nM | 3300 nM | 58% | 82% | 16 µM | 

More lines, main results first:

Row | IC50 [2] | IC50 [4] | remaining at 10 min, 50 µM [5] | remaining at 10 min, 50 µM [10] | Compound | IC50 [3] | other results
10 | 56 nM | 3 nM | 95% | 90% | CC(C)Oc1cc([C@@](Cc2ccccc2)(NC(=O)C(N)C(O)(C(F)(F)F)C(F)(F)F)c2cc(F)cc(OC(F)(F)C(F)F)c2)ccc1F (stereo partly specified) | 44 µM | inhibition (Mus musculus [6]): Active; Ratio IC50 [7]: 2; bioavailability [8]: 12%; clearance [9]: 5.4 mL/min/kg; Vd [11]: 0.5 L/kg; half-life [12]: 114 min
11 | 270 nM | 6 nM | 2% | 16% | CC(C)Oc1cc([C@@](Cc2ccccc2)(NC(=O)C(N)C(O)C(F)(F)F)c2cc(F)cc(OC(F)(F)C(F)F)c2)ccc1F (stereo partly specified) |  | 
12 | 58 nM | 5 nM | 100% | 100% | CC(C)Oc1cc([C@@](Cc2ccccc2)(NCC(O)C(O)(C(F)(F)F)C(F)(F)F)c2cc(F)cc(OC(F)(F)C(F)F)c2)ccc1F (stereo partly specified) | 12 µM | 
13 | 84 nM | 1 nM | 89% | 100% | CC(C)Oc1cc([C@@](Cc2ccccc2)(NC(=O)C(O)C(O)(C(F)(F)F)C(F)(F)F)c2cc(F)cc(OC(F)(F)C(F)F)c2)ccc1F (stereo partly specified) |  | 
14 | 200 nM | 26 nM | 81% | 68% | CC(C)Oc1cc([C@@](Cc2ccccc2)(NCC(N)C(O)(C(F)(F)F)C(F)(F)F)c2cc(F)cc(OC(F)(F)C(F)F)c2)ccc1F (stereo partly specified) | > 80 µM | 
15 | 140 nM | 5 nM | 100% | 100% | CC(C)(C)Oc1cc([C@@](Cc2ccccc2)(NC(=O)C(N)C(O)(C(F)(F)F)C(F)(F)F)c2cc(F)cc(OC(F)(F)C(F)F)c2)ccc1F (stereo partly specified) |  | 
16 | 430 nM | 11 nM | 100% | 72% | NC(C(=O)N[C@](Cc1ccccc1)(c1ccc(F)cc1)c1cc(F)cc(C(F)(F)F)c1)C(O)(C(F)(F)F)C(F)(F)F (stereo partly specified) | > 80 µM | 
